Measured values taken from PMC8244166 (Neuron, 2020).
Where “and” joins values, the source holds several entries; their conditions need not be identical. Equal entries are not always repeated.

Key:
TRPA1 channel = assay: Inside-out single channel / macropatch recordings; format: cell-based, human; details: for opening frequency / single channel open probability (Po) / open state dwell time: inside-out; for opening frequency / single channel open probability (Po): +80 mV, 100 nM WaTx (n = 8); for opening frequency / single channel open probability (Po) / Erev (reversal potential): 1 μM GNE551 (n = 5); for open state dwell time: agonist-activated channels; for y (single channel conductance) / Px/PNa (ion selectivity against Na+): 1 μM GNE551, 10 μM AITC; for Erev (reversal potential): 10 μM AITC (n = 4); for channel desensitization: nominally Ca2+-free solutions, AITC 10 μM, GNE551 1 μM
Glu864Trp channel = assay: Single channel recordings, point mutant; format: cell-based, human; details: +80 mV
Gln940Val TRPA1 = assay: Whole-cell patch clamp, point mutant; format: cell-based, human; details: GNE551 1.5 μM, AITC positive control, n = 4
In short: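 HEK293-F cells are recorded whole-cell one day after transient transfection. From a 0 mV holding potential, the protocol is 10 msec at −80 mV, a 200 msec ramp to +80 mV, then 10 msec at +80 mV, applied once per second. Nominally Ca2+-free solutions are used: bath NaCl/HEPES with 0.1 mM EGTA, pH 7.4; pipette CsF with 10 mM EGTA, pH 7.2. Compounds are delivered by fast solution exchange.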

TRPA1 Glu864Trp mutant = assay: Ca2+ assay, point mutant; format: cell-based, human; details: high background Ca2+ signals
In short: (§1)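 HEK293-F cells are transiently transfected with the TRPA1 construct one day before imaging. Cells are loaded with a calcium-sensitive dye for 1 h at 37 °C. Compound is added and fluorescence (Ca2+ RFU) is recorded on a kinetic fluorescence imager. EC50 comes from nonlinear regression constrained to EC50 > 0, Bottom = 0 and Hill slope between 1 and 3.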

[1] = tested on: rat hind paw nocifensive behavior; assay: Nocifensive behavior after intraplantar agonist injection; format: in vivo; details: for cumulative nocifensive time: n = 7
In short: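 Male Sprague-Dawley rats aged 8 weeks or older are used; KO versus WT littermates from heterozygote crosses include both sexes. Under light restraint, a unilateral intraplantar injection of 25 μL is given with a 30-gauge needle: reference electrophile 0.1% or test agonist 10 mM. Rats are video-recorded 15 min (reference) or 30 min (test agonist) during the light phase. Licking, flicking and guarding time is scored blind offline, and groups are compared by two-tailed t-test.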

hTRPA1 [2] = target: T1, hTRPA1 (Homo sapiens, UniProt O75762); assay: Whole-cell voltage-clamp recordings of TRPA1-expressing HEK293-F cells; format: cell-based; details: for current of second application compared to the first: whole-cell, n = 3
T1 sequence (O75762 whole entry): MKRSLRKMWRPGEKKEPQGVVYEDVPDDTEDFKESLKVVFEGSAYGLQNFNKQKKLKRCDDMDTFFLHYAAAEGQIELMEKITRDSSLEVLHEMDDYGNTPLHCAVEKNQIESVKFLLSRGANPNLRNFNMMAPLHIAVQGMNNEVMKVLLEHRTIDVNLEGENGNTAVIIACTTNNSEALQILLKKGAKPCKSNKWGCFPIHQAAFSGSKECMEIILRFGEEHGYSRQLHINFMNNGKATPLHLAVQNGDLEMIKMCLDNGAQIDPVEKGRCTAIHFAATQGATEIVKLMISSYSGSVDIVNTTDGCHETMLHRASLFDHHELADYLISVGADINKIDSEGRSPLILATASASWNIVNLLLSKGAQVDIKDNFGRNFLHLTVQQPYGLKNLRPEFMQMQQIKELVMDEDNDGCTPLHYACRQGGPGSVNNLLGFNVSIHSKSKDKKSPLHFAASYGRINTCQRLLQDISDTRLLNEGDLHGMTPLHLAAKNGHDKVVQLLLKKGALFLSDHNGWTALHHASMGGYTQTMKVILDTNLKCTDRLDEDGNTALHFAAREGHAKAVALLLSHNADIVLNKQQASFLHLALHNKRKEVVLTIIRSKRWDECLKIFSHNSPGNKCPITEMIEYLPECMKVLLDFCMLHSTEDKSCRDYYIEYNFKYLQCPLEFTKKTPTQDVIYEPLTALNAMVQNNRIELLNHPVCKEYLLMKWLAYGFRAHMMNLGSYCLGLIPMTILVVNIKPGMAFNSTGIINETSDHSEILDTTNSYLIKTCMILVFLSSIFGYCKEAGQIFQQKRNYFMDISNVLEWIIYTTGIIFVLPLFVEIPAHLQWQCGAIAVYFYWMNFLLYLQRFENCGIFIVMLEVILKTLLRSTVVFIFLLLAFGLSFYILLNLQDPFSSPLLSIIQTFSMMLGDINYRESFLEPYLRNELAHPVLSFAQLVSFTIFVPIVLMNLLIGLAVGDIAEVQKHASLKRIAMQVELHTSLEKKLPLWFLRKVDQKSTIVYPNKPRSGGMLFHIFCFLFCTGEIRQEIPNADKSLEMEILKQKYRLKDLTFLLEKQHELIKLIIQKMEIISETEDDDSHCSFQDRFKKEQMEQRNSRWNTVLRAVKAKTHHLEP

[3] = Glutathione reactivity assay; format: physicochemical; details: 10 μM compound, 1 mM glutathione, pH7.4, 37°C, 30 minutes
In short: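 The test compound (10 μM) is incubated with or without 1 mM glutathione in 50 mM potassium phosphate, pH7.4, at 37°C for 30 minutes, and the reaction is stopped on ice. Samples run by UHPLC-MS on a C18 column at 40 °C and 0.4 mL/min, with a 0.1% formic acid water/acetonitrile gradient of 5–50% B over 15 minutes, then a 95% B wash.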

Cav1.2 = Cav1.2 assay; format: cell-based; details: up to 30 μM
[4] = tested on: Gln940Val mutant human channel; assay: Ca2+ assay, point mutant; format: cell-based
In short: as §1

TRPA1 Phe909Ala = assay: Ca2+ assay, point mutant; format: cell-based, human
In short: as §1

TRPA1 from dog = assay: Ca2+ assay, species TRPA1; format: cell-based
In short: as §1

[5] = tested on: chimera containing S1-S6 domains of chicken TRPA1; assay: Ca2+ assay, human-chicken chimera; format: cell-based
In short: as §1

human TRPV1 = assay: Ion channel selectivity test; format: cell-based; details: 20 μM
human TRPC6 = assay: Ion channel selectivity test; format: cell-based; details: 20 μM
chicken TRPA1 = assay: Ca2+ assay, species TRPA1; format: cell-based; details: concentration as high as 50 μM
In short: as §1

[6] = tested on: TRPA1 Gln940 to Asn, Val or Ala; assay: Ca2+ assay, point mutants; format: cell-based, human
In short: as §1

TRPA1 from rat = assay: Ca2+ assay, species TRPA1; format: cell-based
In short: as §1

NK1 receptor [7] = assay: CEREP panel binding inhibition; details: 10 μM
[8] = tested on: TRPA1 Ser873Val/Thr874Leu; assay: Ca2+ assay, point mutant; format: cell-based, human
In short: as §1

human TRPM8 = assay: Ion channel selectivity test; format: cell-based; details: 20 μM
TRPA1 Tyr840 to Phe = assay: Ca2+ assay, point mutant; format: cell-based, human; details: versus wild type
In short: as §1

[9] = tested on: TRPA1 Tyr840 to Trp, His, Leu, or Ala; assay: Ca2+ assay, point mutants; format: cell-based, human
In short: as §1

hTRPA1 [10] = target: T1, hTRPA1; assay: Ca2+ influx assay, HEK293-F cells expressing human TRPA1; format: cell-based
NK1 receptor [11] = assay: NK1 receptor agonist / antagonist assay; format: cell-based; details: up to 30 μM
[12] = tested on: Cav1.2 (L-dihydropyridine site); assay: CEREP panel binding inhibition
[13] = tested on: TRPA1 Ser887 to Trp or Met; assay: Ca2+ assay, point mutants; format: cell-based, human
In short: as §1

TRPA1 from rhesus monkey = assay: Ca2+ assay, species TRPA1; format: cell-based
In short: as §1

[14] = tested on: human potassium channel hERG1; assay: Ion channel selectivity test; format: cell-based; details: 10 μM
TRPA1 from guinea pig = assay: Ca2+ assay, species TRPA1; format: cell-based
In short: as §1

[15] = tested on: rat dorsal root ganglion neurons; assay: Ca2+ influx in dorsal root ganglion neurons; format: cell-based; details: WT versus TRPA1 KO rats
hTRPA1 [16] = target: T1, hTRPA1
cryo-EM structure = target: the molecule itself; assay: cryo-EM structure

In the case of “WaTx: cell-penetrating peptide toxin that activates TRPA1 (ASPQQAKYCYEQCNVNKVPFDQCYQMCSPLERS) [reference compound]”, the opening frequency (TRPA1 channel) is reported as 1.7 ± 0.5 Hz, the “single channel open probability (Po)” value (TRPA1 channel) is reported as 0.045 ± 0.012 and the “open state dwell time” value (TRPA1 channel) is reported as 2.2 milliseconds.

In the case of `CCC(=N\O)/C(C)=C/c1ccc(F)cc1` [A-967079, reference compound], the “block of high basal activity” value (Glu864Trp channel; A-967079 1 μM) is reported as “blocked”.

In the case of `C=CCN=C=S` [AITC, allyl isothiocyanate, reference compound], the “activation of mutant channel” value (Gln940Val TRPA1) is reported as “robust response”, the “response of mutant to agonist stimulation” value (TRPA1 Glu864Trp mutant) is reported as “almost lost responses” and the “y (single channel conductance)” value (TRPA1 channel; cation Ca2+) is reported as 30.9 ± 6.2 pS. For the same molecule, the “Erev (reversal potential)” value (TRPA1 channel; cation Mg2+) was −19.1 ± 1.5 mV, the “y (single channel conductance)” value (TRPA1 channel; cation Mg2+) was 30.1 ± 6.8 pS and the “y (single channel conductance)” value (TRPA1 channel; cation Na+) was 134.9 ± 11.6 pS. For the same molecule, the channel desensitization (TRPA1 channel) was “desensitized within seconds”, the nocifensive response ([1]; after 10 min, AITC 0.1%, 25 μl) was “completely disappeared” and the cumulative nocifensive time ([1]; first 5 min period, AITC 0.1%, 25 μl, WT rats) was 102 ± 19 s. For the same molecule, the nocifensive behavior ([1]; intraplantar AITC 0.1%, 25 μl, WT and TRPA1 KO rats) was “elicited nocifensive behavior in wild type (WT) but not in knock out (KO) rats”, the cumulative nocifensive time ([1]; second 5 min period, AITC 0.1%, 25 μl, WT rats) was 57.7 ± 11.1 s and the “current of second application compared to the first” value (from here on “current … compared to the first”) (hTRPA1 [2]; −80 mV) was 19.4 ± 4.3%. For the same molecule, the glutathione adduct formation [3] was “formed a glutathione adduct”.

In the case of `COc1ccc(OC)c(NC(=O)c2nnn(Cc3ccc(Br)cc3F)c2N)c1` [GNE551, 5-amino-1-(4-bromo-2-fluorobenzyl)-N-(2,5-dimethoxyphenyl)-1H-1,2,3-triazole-4-carboxamide], the “open probability (Po)” value (Glu864Trp channel; GNE551 1 μM, n = 4, basal Po 0.56 ± 0.05) is reported as 0.80 ± 0.08, the “inhibition of Cav1.2” value (Cav1.2) is reported as “did not translate to” and the “activation of mutant channel” value (Gln940Val TRPA1) is reported as “failed to activate”. For the same molecule, the “effect of mutation on GNE551 activation” value [4] was “nearly abolished”, the “effect of mutation on GNE551 activation” value (TRPA1 Phe909Ala) was “not affected” and the “response of mutant to agonist stimulation” value (TRPA1 Glu864Trp mutant) was “almost lost responses”. The channel activation (TRPA1 from dog) was “activated”, the response of chimera [5] was “lost response” and the “activation or block of channel” value (human TRPV1) was “did not activate or block”. For the same molecule, the “Erev (reversal potential)” value (TRPA1 channel; cation Ca2+) was −25.6 ± 1.1 mV, the “Px/PNa (ion selectivity against Na+)” value (TRPA1 channel; cation Ca2+) was 15.7 ± 1.1 and the “y (single channel conductance)” value (TRPA1 channel; cation Ca2+) was 21.6 ± 2.8 pS. The “Erev (reversal potential)” value (TRPA1 channel; cation Mg2+) was −13.2± 2.7 mV, the “Px/PNa (ion selectivity against Na+)” value (TRPA1 channel; cation Mg2+) was 7.2 ± 1.3 and the “y (single channel conductance)” value (TRPA1 channel; cation Na+) was 101.4 ± 6.8 pS. The opening frequency (TRPA1 channel) was 4.6 ± 0.6 Hz, the “single channel open probability (Po)” value (TRPA1 channel) was 0.41 ± 0.07 and 0.41 and the “open state dwell time” value (TRPA1 channel) was 20.9 milliseconds. The channel desensitization (TRPA1 channel) was “did not result in desensitization”, the “latency to nocifensive response” value ([1]; GNE551 10 mM, 25 μl, WT rats) was “reduced” and the “residual response in TRPA1 KO rats” value ([1]; GNE551 10 mM, possibly vehicle effect) was 13%. The nocifensive behaviors ([1]; first 5 min after injection of GNE551) was “virtually no paw flicking, licking, or guarding”, the nocifensive response ([1]; intraplantar GNE551 1, 3, and 10 mM, 25 μl, WT rats) was “dose-dependent manner” and the “time to plateau of nocifensive behaviors after injection” value ([1]; intraplantar GNE551, 30-min observation) was 15 to 20 min. The “activation or block of channel” value (human TRPC6) was “did not activate or block”, the channel activation (chicken TRPA1) was “no effect” and the EC50 (hTRPA1 [2]) was 141 nM. The “current … compared to the first” value (hTRPA1 [2]; +80 mV) was 93.5 ± 0.5%, the “current … compared to the first” value (hTRPA1 [2]; −80 mV) was 89.0 ± 6.3% and the “effect of mutation on sensitivity to GNE551” value [6] was “completely abolished”. For the same molecule, the channel activation (TRPA1 from rat) was “activated”, the binding inhibition (NK1 receptor [7]) was over 75% and the “effect of mutation on GNE551 activation” value [8] was “not affected”. The “activation or block of channel” value (human TRPM8) was “did not activate or block”, the glutathione adduct formation [3] was “did not form an adduct” and the “reduction of potency by mutation” value (TRPA1 Tyr840 to Phe) was “six-fold”. For the same molecule, the “effect of mutation on sensitivity to GNE551” value [9] was “completely abolished”, the EC50 (hTRPA1 [10]) was 254 nM and the “efficacy compared to AITC” value (hTRPA1 [10]; Ca2+ influx, human TRPA1) was “equally efficacious”. For the same molecule, the “agonistic or antagonistic effect on NK1 receptor” value (NK1 receptor [11]) was “did not translate to significant agonistic or antagonistic effect”, the inhibition at 10 µM [12] was over 75% and the “effect of mutation on activation” value [13] was “loss of activation”. The channel activation (TRPA1 from rhesus monkey) was “activated”, the inhibition of channel [14] was “did not inhibit” and the channel activation (TRPA1 from guinea pig) was “activated”. For the same molecule, the “specificity of activation in DRG neurons” value [15] was “solely activated TRPA1 channels”.

In the case of “cell-penetrating peptide toxin WaTx (from UniProt C0HLG4 36-68)”, the open state dwell time of WaTx-activated channels, inside-out patches (hTRPA1 [16]) is reported as 2.2 milliseconds.

B1: human TRPA1 [Ser448-Thr1078], truncated and non-functional construct for structural studies (domain or fragment)
chain: GSGGSGGSGGSGGSPLHFAASYGRINTCQRLLQDISDTRLLNEGDLHGMTPLHLAAKNGHDKVVQLLLKKGALFLSDHNGWTALHHASMGGYTQTMKVILDTNLKCTDRLDEDGNTALHFAAREGHAKAVALLLSHNADIVLNKQQASFLHLALHNKRKEVVLTIIRSKRWDECLKIFSHNSPGNKCPITEMIEYLPECMKVLLDFCMLHSTEDKSCRDYYIEYNFKYLQCPLEFTKKTPTQDVIYEPLTALNAMVQNNRIELLNHPVCKEYLLMKWLAYGFRAHMMNLGSYCLGLIPMTILVVNIKPGMAFNSTGIINETSDHSEILDTTNSYLIKTCMILVFLSSIFGYCKEAGQIFQQKRNYFMDISNVLEWIIYTTGIIFVLPLFVEIPAHLQWQCGAIAVYFYWMNFLLYLQRFENCGIFIVMLEVILKTLLRSTVVFIFLLLAFGLSFYILLNLQDPFSSPLLSIIQTFSMMLGDINYRESFLEPYLRNELAHPVLSFAQLVSFTIFVPIVLMNLLIGLAVGDIADVQKHASLKRIAMQVELHTSLEKKLPLWFLRKVDQKSTIVYPNKPRSGGMLFHIFCFLFCTGEIRQEIPNADKSLEMEILKQKYRLKDLTFLLEKQHELIKLIIQKMEIISET
B1: binds (cryo-EM structure).
